Results from ChEMBL document CHEMBL4152372, “Novel autophagy modulators: Design and synthesis of (+)-epogymnolactam analogues and structure-activity relationship” (Bioorg Med Chem, 2018).
Active and inactive are the calls of the source. No cut-off for these calls is given here.

Columns and labels:
NIH3T3 [1] = assay: Induction of autophagy in mouse NIH/3T3 cells assessed as increase in LC3-2 to LC3-1 ratio at 25 to 100 uM after 4 hrs by immunoblot analysis; format: functional, cell-based
How it was run: (§1)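 Mouse embryo NIH3T3 fibroblasts seeded at 3.3 × 10^5 cells/ml at 37°C, 5% CO2; after 24 h the medium was changed and compounds added in DMSO at 25, 50 or 100 μM final. Controls were DMSO vehicle and 5 μM rapamycin. After 4 h at 37°C, cells were lysed in RIPA buffer and run on SDS-PAGE. Blots were probed for LC3, p62 and actin, and band signal ratios were quantified. Mean ± SD of triplicate.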

NIH3T3 [2] = assay: Induction of autophagy in mouse NIH/3T3 cells assessed as increase in LC3-2 to actin ratio at 25 to 100 uM after 4 hrs by immunoblot analysis; format: functional, cell-based; how it was run: as §1
NIH3T3 [3] = assay: Inhibition of autophagy in mouse NIH/3T3 cells assessed as decrease in LC3-2 to LC3-1 ratio after 4 hrs by immunoblot analysis; format: functional, cell-based
How it was run: (§2)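 NIH3T3 mouse embryo fibroblasts seeded at 3.3 × 10^5 cells/ml, cultured 24 h at 37°C/5% CO2, medium changed, then given compound in DMSO at final 25, 50, 100 μM for 4 h at 37°C. DMSO vehicle control; 5 μM rapamycin positive control. Cells lysed in RIPA, SDS-PAGE immunoblot for LC3, SQSTM1/p62, actin; band signals quantified as relative ratios. Mean ± SD of triplicates.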

NIH3T3 [4] = assay: Induction of apoptosis in mouse NIH/3T3 cells assessed as cell shrinkage at 50 to 100 uM measured after 4 hrs; format: functional, cell-based
NIH3T3 [5] = assay: Induction of autophagy in mouse NIH/3T3 cells assessed as upregulation of p62 expression at 25 to 100 uM after 4 hrs by immunoblot analysis; format: functional, cell-based; how it was run: as §2
NIH3T3 [6] = assay: Inhibition of autophagy in mouse NIH/3T3 cells assessed as decrease in LC3-2 to actin ratio after 4 hrs by immunoblot analysis; format: functional, cell-based; how it was run: as §2
NIH3T3 [7] = assay: Cytotoxicity against mouse NIH/3T3 cells assessed as reduction in cell viability at 25 to 100 uM after 4 hrs by CCK8 assay; format: cell-based; details: nih3t3, 4 h
How it was run: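 NIH3T3 cells counted by trypan blue exclusion, set to 0.53 × 10^4 cells/ml, and dosed at 25, 50 or 100 μM final (DMSO 0.1%). After 4 h at 37°C under CO2, CCK-8 reagent was added and incubation continued […]. Viable cells were read as OD450 against the DMSO control, mean ± SD of triplicate.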

NIH3T3 [8] = assay: Modulation of autophagy in mouse NIH/3T3 cells assessed as effect on p62 expression at 25 to 100 uM after 4 hrs by immunoblot analysis; format: functional, cell-based; how it was run: as §1
NIH3T3 [9] = assay: Induction of autophagy in mouse NIH/3T3 cells assessed as upregulation of p62 expression after 6 hrs by immunoblot analysis; format: functional, cell-based
NIH3T3 [10] = assay: Modulation of autophagy in mouse NIH/3T3 cells assessed as effect on LC3-2 to actin ratio at 25 to 100 uM after 4 hrs by immunoblot analysis; format: functional, cell-based; how it was run: as §1
NIH3T3 [11] = assay: Modulation of autophagy in mouse NIH/3T3 cells assessed as effect on LC3-2 to LC3-1 ratio at 25 to 100 uM after 4 hrs by immunoblot analysis; format: functional, cell-based; how it was run: as §1
NIH3T3 [12] = assay: Induction of autophagy in mouse NIH/3T3 cells assessed as increase in LC3-2 to actin ratio after 4 hrs by immunoblot analysis; format: functional, cell-based; how it was run: as §1
NIH3T3 [13] = assay: Induction of apoptosis in mouse NIH/3T3 cells assessed as cell shrinkage at 100 uM measured after 4 hrs; format: functional, cell-based
NIH3T3 [14] = assay: Induction of autophagy in mouse NIH/3T3 cells assessed as upregulation of p62 expression after 4 hrs by immunoblot analysis; format: functional, cell-based; how it was run: as §1
NIH3T3 [15] = assay: Induction of autophagy in mouse NIH/3T3 cells assessed as increase in LC3-2 to LC3-1 ratio after 4 hrs by immunoblot analysis; format: functional, cell-based; how it was run: as §1

In the case of CCCCC1(O)NC(=O)[C@H]2O[C@H]21 (stereo partly drawn), the Activity (NIH3T3 [1]) is reported as “inactive” and the Activity (NIH3T3 [2]) is reported as “inactive”.

CCCCCCCCC(=O)[C@H]1O[C@H]1C(N)=O was tested, and the inhibition (NIH3T3 [3]) was “Dose-dependent effect”, the Activity (NIH3T3 [4]) was “Active” and the Activity (NIH3T3 [5]) was “Active”. The inhibition (NIH3T3 [6]) was “Dose-dependent effect” and the Activity (NIH3T3 [7]) was “Toxic”.

For CCCC[C@]1(OC)NC(=O)[C@@H]2O[C@@H]21, the Activity (NIH3T3 [1]) was “inactive” and the Activity (NIH3T3 [2]) was “inactive”.

In the case of CCCCC(=O)CCC(N)=O, the Activity (NIH3T3 [1]) is reported as “inactive” and the Activity (NIH3T3 [2]) is reported as “inactive”.

For CCCC[C@@]1(O)NC(=O)[C@@H]2O[C@@H]21, the Activity (NIH3T3 [8]) was “inactive”, the Activity (NIH3T3 [9]) was “Active” and the Activity (NIH3T3 [1]) was “Active”. The Activity (NIH3T3 [4]) was “inactive”, the Activity (NIH3T3 [2]) was “Active” and the Activity (NIH3T3 [7]) was “Toxic”.

C/C=C/C/C=C/CCC(=O)[C@H]1O[C@H]1C(N)=O [CERULENIN] was tested, and the inhibition (NIH3T3 [3]) was “Dose-dependent effect”, the Activity (NIH3T3 [5]) was “Active” and the inhibition (NIH3T3 [6]) was “Dose-dependent effect”. The Activity (NIH3T3 [7]) was “Toxic”.

For CCCCC(=O)[C@H]1O[C@H]1C(=O)N(C)C, the Activity (NIH3T3 [1]) was “inactive” and the Activity (NIH3T3 [2]) was “inactive”.

CCCCCCCCCCC(=O)[C@H]1O[C@H]1C(N)=O was tested, and the Activity (NIH3T3 [10]) was “inactive”, the Activity (NIH3T3 [7]) was “Toxic” and the Activity (NIH3T3 [11]) was “inactive”.

With CCCC[C@@H](O)[C@H]1O[C@H]1C(N)=O the Activity (NIH3T3 [1]) was “inactive” and the Activity (NIH3T3 [2]) was “inactive”.

For CCCCCCC(=O)[C@H]1O[C@H]1C(N)=O, the Activity (NIH3T3 [12]) was “Dose-dependent effect”, the Activity (NIH3T3 [13]) was “Active” and the Activity (NIH3T3 [14]) was “Dose-dependent effect”. The Activity (NIH3T3 [15]) was “Dose-dependent effect” and the Activity (NIH3T3 [7]) was “Toxic”.
